# Assay results gathered from unrelated publications.
# Lines come from different studies, so protocols differ.
# CSF1R: Macrophage colony-stimulating factor 1 receptor (CSF1R, Homo sapiens, UniProt P07333)
Compound,target,read-out,mode,technique,concentration,measurement,result
CC(C)(C)c1cc(C=C(C#N)C#N)cc(Br)c1O,CSF1R,enzyme activity,inhibitor,,0.5 µM,remaining activity,96.8%
N#CC1(c2ccccn2)CCN(Cc2cc(C(=O)O)c(=O)n3ccccc23)CC1,CSF1R,cell-free assay,,competition with immobilised ligand,1 µM,remaining binding,95%
COCc1c(-c2cc3cc(C)cc(OC)c3s2)c2c(N)ncnn2c1CN1CCNC(=O)C1,CSF1R,cell-free assay,,competition with immobilised ligand,1 µM,inhibition,100%
COc1ncccc1-c1cnn2ccc(N3CCN(C(=O)OC(C)C)CC3)nc12,CSF1R,binding,,competition with immobilised ligand,1 µM,remaining binding,100%
O=c1[nH]c2ccccc2n1C1CCN(Cc2ccc(-c3[nH]c4cc5ncnc5cc4nc3-c3ccccc3)cc2)CC1,CSF1R,cell-free assay,,,0.5 µM,remaining signal,97%
C#Cc1n[nH]c2c(-c3cn(C(C)c4ccccn4)c(=O)[nH]c3=O)cc(F)cc12 (centres unmarked),CSF1R,enzyme activity,inhibitor,,1 µM,inhibition,5.8%
Cn1cc(-c2cc(F)cc(N3CCn4c(cc5c4CCCC5)C3=O)c2CO)cc(Nc2ccc(N3CCN(C4COC4)CC3)cn2)c1=O,CSF1R,enzyme activity,inhibitor,,0.1 µM,inhibition,13%
Nc1ncc(-c2nc(N3CCOCC3)nc(N3CCOCC3)n2)c(C(F)F)n1,CSF1R,cell-free assay,,competition with immobilised ligand,10 µM,remaining binding,14%
Cn1cc(-c2cccc(N3CCc4c(sc5c4CC(C)(C)C5)C3=O)c2CO)cc(Nc2ccncn2)c1=O,CSF1R,enzyme activity,inhibitor,,1 µM,inhibition,6%
Cn1cncc1[C@](O)(COc1ccc(C#N)cc1-c1ccc(OC(F)(F)F)cc1)c1ccc(C#N)cc1,"Macrophage colony-stimulating factor 1 receptor, autoinhibited (CSF1R, Homo sapiens, UniProt P07333)",cell-free assay,,competition with immobilised ligand,1 µM,remaining binding,93%
C#Cc1n[nH]c2c(-c3cn([C@@H](C)c4ccccc4)c(=O)[nH]c3=O)cc(F)cc12,CSF1R,enzyme activity,inhibitor,,0.1 µM,inhibition,4.9%
